Assay results as given in ChEMBL document CHEMBL3046428, “Isolation, characterization and antifungal activity of major constituents of the Himalayan lichen Parmelia reticulata Tayl” (2011).
Values after ≈ are worked out from the molar mass of the structure shown.

Columns and labels:
Type in all cases: functional
[1] = tested on: Globisporangium debaryanum; assay: Antifungal activity against Pythium debaryanum assessed as growth inhibition by poisoned food technique; details: read-out: ED50 (the source's name)
Summary of the method: (§1)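 ED50 from poisoned-food growth inhibition on PDA at 250, 125 and 62.5 μg/mL in medium, with an acetone control. Plates were inoculated with a 5 mm mycelial disc, incubated at 28 °C, and colony diameter was measured in quadruplicate. Percent inhibition was corrected by Abbott's formula, using a correction factor from the 9 cm dish diameter, and ED50 (μg/mL) was derived by probit analysis.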

[2] = tested on: Globisporangium debaryanum; assay: Antifungal activity against Pythium debaryanum assessed as growth inhibition at 62.5 ug/ml by poisoned food technique
Summary of the method: (§2)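 Poisoned-food assay on PDA. Test material was diluted in acetone and mixed into molten medium at final 250, 125 or 62.5 μg/mL, with 1 mL acetone as control. Plates received a 5 mm mycelial disc from the front of a 2-week-old colony and were incubated at 28 °C until control growth was nearly complete. Colony diameter was measured, giving %I = (C−T)/C×100. Mean ± SD of four replicates.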

[3] = tested on: Globisporangium debaryanum; assay: Antifungal activity against Pythium debaryanum assessed as growth inhibition at 125 ug/ml by poisoned food technique; summary of the method: as §2
[4] = tested on: Globisporangium debaryanum; assay: Antifungal activity against Pythium debaryanum assessed as growth inhibition at 250 ug/ml by poisoned food technique; summary of the method: as §2
[5] = tested on: Pythium aphanidermatum; assay: Antifungal activity against Pythium aphanidermatum assessed as growth inhibition by poisoned food technique; details: read-out: ED50 (the source's name); summary of the method: as §1
[6] = tested on: Pythium aphanidermatum; assay: Antifungal activity against Pythium aphanidermatum assessed as growth inhibition at 62.5 ug/ml by poisoned food technique; summary of the method: as §2
[7] = tested on: Pythium aphanidermatum; assay: Antifungal activity against Pythium aphanidermatum assessed as growth inhibition at 125 ug/ml by poisoned food technique; summary of the method: as §2
[8] = tested on: Pythium aphanidermatum; assay: Antifungal activity against Pythium aphanidermatum assessed as growth inhibition at 250 ug/ml by poisoned food technique; summary of the method: as §2
[9] = tested on: Fusarium udum; assay: Antifungal activity against Fusarium udum assessed as growth inhibition by poisoned food technique; details: read-out: ED50 (the source's name); summary of the method: as §1
[10] = tested on: Fusarium udum; assay: Antifungal activity against Fusarium udum assessed as growth inhibition at 62.5 ug/ml by poisoned food technique; summary of the method: as §2
[11] = tested on: Fusarium udum; assay: Antifungal activity against Fusarium udum assessed as growth inhibition at 125 ug/ml by poisoned food technique; summary of the method: as §2
[12] = tested on: Fusarium udum; assay: Antifungal activity against Fusarium udum assessed as growth inhibition at 250 ug/ml by poisoned food technique; summary of the method: as §2
[13] = tested on: Macrophomina phaseolina; assay: Antifungal activity against Rhizoctonia bataticola assessed as growth inhibition by poisoned food technique; details: read-out: ED50 (the source's name); summary of the method: as §1
[14] = tested on: Macrophomina phaseolina; assay: Antifungal activity against Rhizoctonia bataticola assessed as growth inhibition at 62.5 ug/ml by poisoned food technique; summary of the method: as §2
[15] = tested on: Macrophomina phaseolina; assay: Antifungal activity against Rhizoctonia bataticola assessed as growth inhibition at 125 ug/ml by poisoned food technique; summary of the method: as §2
[16] = tested on: Macrophomina phaseolina; assay: Antifungal activity against Rhizoctonia bataticola assessed as growth inhibition at 250 ug/ml by poisoned food technique; summary of the method: as §2
[17] = tested on: Rhizoctonia solani; assay: Antifungal activity against Rhizoctonia solani assessed as growth inhibition by poisoned food technique; details: read-out: ED50 (the source's name); summary of the method: as §1
[18] = tested on: Rhizoctonia solani; assay: Antifungal activity against Rhizoctonia solani assessed as growth inhibition at 62.5 ug/ml by poisoned food technique; summary of the method: as §2
[19] = tested on: Rhizoctonia solani; assay: Antifungal activity against Rhizoctonia solani assessed as growth inhibition at 125 ug/ml by poisoned food technique; summary of the method: as §2
[20] = tested on: Rhizoctonia solani; assay: Antifungal activity against Rhizoctonia solani assessed as growth inhibition at 250 ug/ml by poisoned food technique; summary of the method: as §2
[21] = tested on: Athelia rolfsii; assay: Antifungal activity against Athelia rolfsii assessed as growth inhibition by poisoned food technique; details: Agroathelia rolfsii; read-out: ED50 (the source's name); summary of the method: as §1
[22] = tested on: Athelia rolfsii; assay: Antifungal activity against Athelia rolfsii assessed as growth inhibition at 62.5 ug/ml by poisoned food technique; details: Agroathelia rolfsii; summary of the method: as §2
[23] = tested on: Athelia rolfsii; assay: Antifungal activity against Athelia rolfsii assessed as growth inhibition at 125 ug/ml by poisoned food technique; details: Agroathelia rolfsii; summary of the method: as §2
[24] = tested on: Athelia rolfsii; assay: Antifungal activity against Athelia rolfsii assessed as growth inhibition at 250 ug/ml by poisoned food technique; details: Agroathelia rolfsii; summary of the method: as §2

Structure (SMILES)	EC50 [1] [µg/mL]	inhibition at 62.5 µg/mL [2] [%]	inhibition at 125 µg/mL [3] [%]	inhibition at 250 µg/mL [4] [%]	EC50 [5] [µg/mL]	inhibition at 62.5 µg/mL [6] [%]	inhibition at 125 µg/mL [7] [%]	inhibition at 250 µg/mL [8] [%]	EC50 [9] [µg/mL]	inhibition at 62.5 µg/mL [10] [%]	inhibition at 125 µg/mL [11] [%]	inhibition at 250 µg/mL [12] [%]	EC50 [13] [µg/mL]	inhibition at 62.5 µg/mL [14] [%]	inhibition at 125 µg/mL [15] [%]	inhibition at 250 µg/mL [16] [%]	EC50 [17] [µg/mL]	inhibition at 62.5 µg/mL [18] [%]	inhibition at 125 µg/mL [19] [%]	inhibition at 250 µg/mL [20] [%]	further results
Cc1cc(O)c(C=O)c2c1C(=O)Oc1c(CO)c(O)c3c(c1O2)C(O)OC3=O (stereo not given) [SLAZINIC ACID]	151 (≈ 388 µM)	11.9	28.1	43.5	121 (≈ 312 µM)	11.1	25.5	61	88.2 (≈ 227 µM)	31	50.1	67	161 (≈ 416 µM)	9	26.8	41.2	179 (≈ 462 µM)	22.1	30.2	45.2	EC50 [21]: 164 µg/mL (≈ 423 µM); inhibition at 62.5 µg/mL [22]: 5.93%; inhibition at 125 µg/mL [23]: 21%; inhibition at 250 µg/mL [24]: 38.2%
COc1cc(C)c(C(=O)Oc2cc(C)c(C(=O)O)c(O)c2C)c(O)c1C=O [BAEOMYCESIC ACID]	144 (≈ 383 µM)	18.3	38.2	77.1	149 (≈ 398 µM)	11.4	29.3	44.4	110 (≈ 293 µM)	33.5	47.1	57.9	150 (≈ 400 µM)	17.1	28.4	49.1	71.3 (≈ 190 µM)	33.4	61.4	81.6	EC50 [21]: 86.7 µg/mL (≈ 231 µM); inhibition at 62.5 µg/mL [22]: 32.2%; inhibition at 125 µg/mL [23]: 44.4%; inhibition at 250 µg/mL [24]: 72.4%
CCOC(=O)c1c(C)cc(O)cc1O [ORSELLINIC ACID, ETHYL ESTER]	72.5 (≈ 370 µM)	28.3	61.2	91.4	86.9 (≈ 443 µM)	18.5	50.4	83.3	98.2 (≈ 501 µM)	17.3	32.5	79.4	114 (≈ 580 µM)	16.4	28	67.2	58.3 (≈ 297 µM)	44.4	68.1	90.4	EC50 [21]: 82.7 µg/mL (≈ 421 µM); inhibition at 62.5 µg/mL [22]: 28.3%; inhibition at 125 µg/mL [23]: 50.5%; inhibition at 250 µg/mL [24]: 78%
COC(=O)c1c(C)cc(OC(=O)c2c(C)cc(O)c(C=O)c2O)c(C)c1O [ATRANORIN]	44.8 (≈ 120 µM)	56.3	78	89.7	105 (≈ 280 µM)	22	43	60.3	50.3 (≈ 134 µM)	50	81.3	90	58.8 (≈ 157 µM)	44.3	67.7	80	64.6 (≈ 173 µM)	40	62	81.3	EC50 [21]: 39.7 µg/mL (≈ 106 µM); inhibition at 62.5 µg/mL [22]: 67.3%; inhibition at 125 µg/mL [23]: 89.7%; inhibition at 250 µg/mL [24]: 100%
COC(=O)c1c(C)cc(O)c(C=O)c1O [METHYL HAEMATOMMATE]	88.2 (≈ 420 µM)	34	47.3	71.3	90.6 (≈ 431 µM)	24.4	46.4	69.3	71.2 (≈ 339 µM)	46.5	50.5	67.3	52.9 (≈ 252 µM)	53.1	61.4	78.2	50.5 (≈ 240 µM)	50.6	72.6	81.7	EC50 [21]: 60.3 µg/mL (≈ 287 µM); inhibition at 62.5 µg/mL [22]: 44.2%; inhibition at 125 µg/mL [23]: 66.6%; inhibition at 250 µg/mL [24]: 89.2%
